Article PMC2229322 (The Journal of General Physiology, 1996)

Columns and labels:
[1] = tested on: 391C Shaker K+ channel with intact N-type inactivation (Sh +); assay: N-type inactivation of intact; type: cell-based, Drosophila; conditions: for effect of 391C modification on N-type inactivation current: voltage jump -80 to 0 mV, 50 ms, complete modification (Fig. 2)
Outline: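 Inside-out patches from HEK293 cells expressing channels with intact N-terminus, stepped -80 to 0 mV. Inactivation gate removed by internal trypsin perfusion. Traces normalised to the mean current of the last 20 ms after trypsin. Ag+ 20 nM for 2 min applied; completeness checked by pulsing at 0.25 Hz.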

[2] = target: E395C mutant Shaker K+ channel (Drosophila melanogaster, UniProt P08510, C301S/C308S/DEL6-46/E395C/T449V); assay: Sensitivity of E395C to internal open channel blockers; type: cell-based; conditions: internal open channel blocker
[3] = tested on: 391C ShA Shaker K+ channel; assay: Rate of chemical modification of 391C; type: cell-based, Drosophila; conditions: MTSET
[4] = tested on: 381C ShA Shaker K+ channel; assay: Chemical modification of 381C; type: cell-based, Drosophila; conditions: for slope (time constant x [MTSET]) of current reduction: 381C
Outline: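 Inside-out patches from transfected HEK293 cells; […] to 0 mV from -100 mV holding. Computer-controlled reagent pulses of 1 or 2 s began ~500 ms after step onset; sampled 5 kHz, filtered 1 kHz. Time axis normalised to reagent concentration; current reduction fitted to single exponentials. Frequency runs alternated -100 with 0 or +60 mV, equal time at each.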

[5] = tested on: cysteine mutants (380-398) of the S4-S5 linker, ShA Shaker K+ channel; assay: Chemical modification of cysteine mutants of the S4-S5 linker; type: cell-based, Drosophila; conditions: positions with large current reduction
Outline: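 Cysteine-substituted channels in inside-out patches from transfected HEK293 cells, pH 7.4 solutions. Thiol reagents applied internally; completeness of modification followed by pulsing at 0.25 Hz. Conditions: MMTS 2 mM, 1 min; Ag+ 20 nM, 2 min; MTSEA 100 µM, 30 s.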

[6] = tested on: 382C ShA Shaker K+ channel; assay: Chemical modification of 382C; type: cell-based, Drosophila; conditions: vs 381C, toward more positive voltages (Fig. 7 C and E)
K+ channels = assay: Test of perfusion change by TEA blockade; type: cell-based; conditions: internal TEA; reflects time course of solution change by perfusion system
Outline: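 Rapid internal solution exchange on excised patches via a computer-controlled solenoid perfusion system. Exchange speed assessed by applying TEA.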

Shaker K+ channel = conditions: intracellular application; ref Choi et al., 1991; cited from earlier work
[7] = Net charge of ball peptides; type: physicochemical; conditions: COOH terminal amidated, NH2 terminal positively charged
[8] = tested on: NH2-terminal deletion mutant Shaker K+ channel; conditions: ref Zagotta et al., 1990; cited from earlier work

## [Ag+] [Ag+, silver]
[1]; Ag+ 20 nM for 2 min (Fig. 2)
  additional effect of 391C modification on tethered ball: additional ef- fect on the association rate
[1]
  effect of 391C modification on N-type inactivation current: increase in the steady- state current level without much change in the peak current

## CCCCCCCCCC[N+](CC)(CC)CC [C10-TEA, de- cyltriethylammonium]
[2]
  affinity of E395C mutant compared with wild-type channel: reduced fourfold

## CSS(C)(=O)=O [MMTS, Methyl methanethiosulfonate]
[1]
  effect of 391C modification on N-type inactivation current: increase in the steady- state current level without much change in the peak current

## C[N+](C)(C)CCSS(C)(=O)=O [MTSET, [(2-trimethylammoniuin)ethyl]methanethiosulfonate]
[1]
  effect of 391C modification on N-type inactivation current: parallel increase of the steady state and the peak current
[3]
  total current after modification of A391C: no reduction in the total current
[3]; Fig. 6C
  voltage dependence of modification rate of 391C: higher at positive voltages
[4]; 50 10-ms pulses vs 5 100-ms pulses, -100 to 0 mV
  rate of modification of 381C with rapidly switching stimulus: about threefold faster
[4]; MTSET, 0 mV (Fig. 7B)
  slope (time constant x [MTSET]) of current reduction: 0.33 mM·s
[4]; MTSET, -120 mV (Fig. 7B)
  slope (time constant x [MTSET]) of current reduction: 2.47 mM·s
[4]; MTSET, Fig. 7 A and B
  current reduction by modification of 381C: > 80%
[5]
  reactivity of positions 389 and 397: only very slowly reactive
[6]
  shift of voltage dependence of gating and modification for 382C: ~ 50 mV

## CC[N+](CC)(CC)CCSS(C)(=O)=O [MTSTEA, [(2-triethylammonium)ethyl] methanethiosulfonate]
[1]
  effect of 391C modification on N-type inactivation current: qualitatively similar results

## CC[N+](CC)(CC)CC [TEA, tetraethylammonium]
[2]
  affinity of E395C mutant compared with wild-type channel: reduced fourfold
K+ channels
  time constant of TEA blockade observed: ~ 10 ms
Shaker K+ channel
  effect on N-type inactivation: slows down N-type inactivation

## MAAVAGLYGLGEDRQHRKKQ [Shaker ball peptide]
[7]
  net charge: +3
[8]
  reconstitution of fast inactivation by intracellular application: effectively reconsti- tuted

## Trypsin
[1]; 0.0025% trypsin perfused on inside-out patch (Fig. 2A)
  effect of removing the inactivation gate: larger non-inactivated current level
